Data published in ChEMBL document CHEMBL2311335, “Increased hydrophobicity and estrogenic activity of simple phenols with silicon and germanium-containing substituents” (J Med Chem, 2013).
Active and inactive are the calls of the source. The rule behind the calls is not given here.

Assays:
MCF7 [1] = assay: Estrogenic activity in human MCF7 cells assessed as cell proliferation at 10^-12 M to 10^-6 M after 7 days by WST-8 assay relative to estradiol; format: functional
[2] = Octanol-water partition coefficient, log P of the compound by HPLC analysis
MCF7 [3] = assay: Estrogenic activity in human MCF7 cells assessed as cell proliferation after 7 days by WST-8 assay; format: functional, cell-based
Summary of the method: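 Cells were seeded at 1.2 × 10³ per well in the same medium. Proliferation was read by WST-8 (2 h, absorbance at 450 nm). Viable cell number was plotted against log concentration and EC₅₀ taken from a sigmoidal fit.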

[4] = Dissociation constant, pKa of the compound
[5] = target: T1, Estrogen receptor (Homo sapiens) (UniProt P03372); assay: Displacement of [3H]estradiol from human recombinant ER at 10^-8 to 10^-7 M after 14 to 18 hrs by scintillation counting analysis; settings: in the assay text read “10^-8 to 10^-4 M” for “10^-8 to 10^-7 M”
T1 sequence (whole entry): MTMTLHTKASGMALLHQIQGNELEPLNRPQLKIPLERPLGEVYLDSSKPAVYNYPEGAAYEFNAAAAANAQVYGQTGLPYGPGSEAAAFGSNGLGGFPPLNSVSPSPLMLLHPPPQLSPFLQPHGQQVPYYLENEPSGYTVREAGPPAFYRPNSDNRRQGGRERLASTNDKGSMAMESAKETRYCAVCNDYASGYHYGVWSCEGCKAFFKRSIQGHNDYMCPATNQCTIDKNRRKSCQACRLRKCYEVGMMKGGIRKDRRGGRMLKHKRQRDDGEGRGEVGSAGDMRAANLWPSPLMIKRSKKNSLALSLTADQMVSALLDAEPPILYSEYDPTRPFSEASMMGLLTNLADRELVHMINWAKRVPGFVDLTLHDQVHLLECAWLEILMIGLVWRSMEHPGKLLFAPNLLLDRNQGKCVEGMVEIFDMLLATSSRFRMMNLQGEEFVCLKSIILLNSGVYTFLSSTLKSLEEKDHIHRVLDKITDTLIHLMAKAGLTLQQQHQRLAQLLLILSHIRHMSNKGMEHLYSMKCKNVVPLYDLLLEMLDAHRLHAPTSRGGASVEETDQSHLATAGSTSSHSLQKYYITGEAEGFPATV
Summary of the method: (§1)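 Recombinant human ER was diluted in binding buffer (50 mM Tris pH 7.5, 10% glycerol, 0.1 mM BHA, 10 mM mercaptoethanol, 0.5% yeast extract) to 2–4 nM. It was incubated refrigerated for 14–18 h with 10⁻⁸ M [³H]estradiol final and 10⁻⁴–10⁻⁸ M competitor in DMSO. Bound ligand was captured on hydroxylapatite for 15 min at 0 °C, washed three times with Tris pH 7.3, and counted by scintillation. Run in duplicate.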

[6] = target: T1, Estrogen receptor (Homo sapiens); assay: (§2) Agonist activity at ER in human T47D-Kbluc cells at 10^-14 to 10^-7 M after 24 hrs by luciferase reporter gene assay; format: cell-based
Summary of the method: (§3)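 After 24 h at 37 °C, compounds were added at 10⁻¹⁴ to 10⁻⁷ M final in 0.1% DMSO final. After a further 24 h, Steady-Glo was added and luminescence read after 5 min.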

[7] = target: T1, Estrogen receptor (Homo sapiens); assay: (§4) Displacement of [3H]estradiol from human recombinant ER after 14 to 18 hrs by scintillation counting analysis; summary of the method: as §1
[8] = target: Estrogen receptor (Homo sapiens) (UniProt P03372); assay: as §4; summary of the method: as §1; remark: listed apart in the source
[9] = target: Estrogen receptor (Homo sapiens) (UniProt P03372); assay: as §2; format: cell-based; summary of the method: as §3; remark: listed apart in the source

Compound	logP [2]	EC50 (MCF7 [3]; Homo sapiens, MCF7, 168 h)	other results
Oc1ccc([Si](c2ccccc2)(c2ccccc2)c2ccccc2)cc1	6.83		Emax (MCF7 [1]; MCF7, 168 h): 29%
C[Si](C)(C)c1ccc(O)cc1	4.12	63 nM	pKa [4]: 10.1
4-Triphenylgermylphenol [listing 1 of 2 here]			Emax (MCF7 [1]): 47%
C[Si](C)(c1ccccc1)c1ccc(O)cc1	4.91	16 nM	
CC(C)(C)c1ccc(O)cc1		870 nM	
CCC(CC)(CC)c1ccc(O)cc1	5.03	23 nM	inhibition [5]: Active; Activity [6]: Active
Oc1ccc(C(c2ccccc2)(c2ccccc2)c2ccccc2)cc1	6.25		Emax (MCF7 [1]; MCF7, 168 h): 16%
4-Triphenylgermylphenol [listing 2 of 2 here]	6.97		
4-Triethylgermylphenol [listing 1 of 2 here]	5.71		EC50 (MCF7 [3]; mcf7): 2.1 nM
CC(C)(c1ccccc1)c1ccc(O)cc1	4.31	38 nM	
4-Trimethylgermylphenol	4.11		EC50 (MCF7 [3]; mcf7): 100 nM; pKa [4]: 10.2
CC[Si](C)(C)c1ccc(O)cc1	4.64	41 nM	
CC[Si](CC)(CC)c1ccc(O)cc1	5.69	3.4 nM	inhibition [7]: Dose-dependent effect; Activity [6]: Active
4-Triethylgermylphenol [listing 2 of 2 here]			inhibition [8]: Dose-dependent effect; Activity [9]: Active
CCC(C)(C)c1ccc(O)cc1	4.04	190 nM	
